{"data": "Experimental data gathered from unrelated publications", "target": "Serine/threonine-protein kinase 4 (STK4, Homo sapiens, UniProt Q13043)", "One construct used (Q13043 1-487)": "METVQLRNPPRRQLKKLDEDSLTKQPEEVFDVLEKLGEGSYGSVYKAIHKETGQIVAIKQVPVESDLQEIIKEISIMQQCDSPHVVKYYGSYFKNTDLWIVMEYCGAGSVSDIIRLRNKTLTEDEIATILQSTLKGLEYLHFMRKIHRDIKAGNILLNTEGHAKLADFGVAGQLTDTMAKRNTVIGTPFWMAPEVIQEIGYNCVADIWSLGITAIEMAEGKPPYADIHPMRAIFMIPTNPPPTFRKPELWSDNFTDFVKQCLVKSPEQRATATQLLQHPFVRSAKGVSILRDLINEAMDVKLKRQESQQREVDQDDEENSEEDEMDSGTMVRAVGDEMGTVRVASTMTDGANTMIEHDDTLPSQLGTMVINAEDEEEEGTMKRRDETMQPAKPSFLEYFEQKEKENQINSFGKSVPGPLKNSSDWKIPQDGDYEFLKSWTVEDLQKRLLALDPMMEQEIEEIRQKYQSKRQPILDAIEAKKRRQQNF", "note": "Protocols differ between the studies behind these lines."}
{"Structure (SMILES)": "O=C(Nc1c[nH]nc1C(=O)NC1CCNCC1)c1cc(F)cc(F)c1", "assay": "binding, competition with immobilised ligand", "conditions": "1 µM", "remaining binding": "100%"}
{"Structure (SMILES)": "CCC(=O)N[C@H]1CC[C@@H](C(=O)N(C)c2ccc(-c3nc4ccccc4o3)cc2)C1", "assay": "cell-free assay, competition with immobilised ligand", "conditions": "1 µM", "remaining binding": "100%"}
{"Structure (SMILES)": "C[C@@H]1CCN(c2nccc(-c3cnn4ncccc34)n2)C1", "assay": "binding", "conditions": "1 µM", "remaining binding": "85%"}
{"Structure (SMILES)": "COc1ncc2cc3ccccc3nc2c1C#N", "assay": "cell-free assay, competition with immobilised ligand", "conditions": "5 µM", "remaining binding": "96%"}
{"Structure (SMILES)": "COc1cccc(CNC(=O)c2nc3scc(COCc4ccc(C(=O)O)cc4)c3c(=O)[nH]2)c1", "assay": "cell-free assay, competition with immobilised ligand", "conditions": "1 µM", "remaining binding": "75%"}
{"Structure (SMILES)": "CN(CCCC(F)(F)F)c1nccc(-c2cnn3ncccc23)n1", "assay": "binding", "conditions": "1 µM", "remaining binding": "89%"}
{"Structure (SMILES)": "c1cncc(-c2cccc(Nc3nccc(NC4CCCCC4)n3)c2)c1", "assay": "binding, competition with immobilised ligand", "conditions": "10 µM", "remaining binding": "97%"}
{"Structure (SMILES)": "O=C(c1ccc(Nc2ncc(Cl)c(-c3cc4ccccc4s3)n2)cc1)N1CCC(N2CCCC2)CC1", "assay": "binding, competition with immobilised ligand", "conditions": "1 µM", "remaining binding": "100%"}
{"Structure (SMILES)": "FC(F)(F)Oc1cccc(-c2cnc3ccc(-c4ccncc4)nn23)c1", "assay": "cell-free assay, competition with immobilised ligand", "conditions": "5 µM", "remaining binding": "100%"}
{"Structure (SMILES)": "F[C@@H]1CCN(c2nccc(-c3cnn4ncccc34)n2)C1", "assay": "binding", "conditions": "1 µM", "remaining binding": "91%"}
{"Structure (SMILES)": "Nc1c(C(=O)NCc2ccc(C(=O)NCCCC3CCCCC3)cc2)cnn1-c1ccccc1", "assay": "cell-free assay, competition with immobilised ligand", "conditions": "0.1 µM", "remaining binding": "100%"}
{"Structure (SMILES)": "N[C@@H]1CCN(c2nccc(-c3cnn4ncccc34)n2)C1", "assay": "binding", "conditions": "1 µM", "remaining binding": "100%"}
{"Structure (SMILES)": "N#CC1(c2ccccn2)CCN(Cc2cc(C(=O)N3CCCC3)c(=O)n3ccccc23)CC1", "assay": "cell-free assay, competition with immobilised ligand", "conditions": "1 µM", "remaining binding": "88%"}
{"Structure (SMILES)": "CN(C)c1nccc(-c2cnn3ncccc23)n1", "assay": "binding", "conditions": "1 µM", "remaining binding": "100%"}
{"Structure (SMILES)": "CNC(=O)[C@@H]1CC[C@@H](n2c(-c3ccc4cnccc4c3)nc3ccc(C(=O)NCc4cccc(C(N)=O)c4)cc32)C1", "assay": "binding, competition with immobilised ligand", "conditions": "1 µM", "remaining binding": "81%"}
{"Structure (SMILES)": "CNC(=O)c1ccc(Nc2ncc(C(F)(F)F)c(NCc3nccnc3N(C)S(C)(=O)=O)n2)cc1", "assay": "cell-free assay, competition with immobilised ligand", "conditions": "0.1 µM", "remaining binding": "97%"}
{"Structure (SMILES)": "O=C(NCCCN1CCOCC1)c1ccc(Nc2ncc(Cl)c(-c3ccc(Cl)s3)n2)cc1", "assay": "binding, competition with immobilised ligand", "conditions": "1 µM", "remaining binding": "90%"}
{"Structure (SMILES)": "Cc1c(C(=O)O)cc(-c2ccc(C3CCNCC3)cc2)c2ccc(-c3ccc(C(F)(F)F)cc3)cc12", "assay": "binding, competition with immobilised ligand", "conditions": "1 µM", "remaining binding": "95%"}
{"Structure (SMILES)": "COc1ccnn2ncc(-c3ccnc(N(C)C)n3)c12", "assay": "binding", "conditions": "1 µM", "remaining binding": "100%"}
{"Structure (SMILES)": "O=C(c1ccc(Nc2ncc(Cl)c(-c3ccc(Cl)s3)n2)cc1)N1CCC(N2CCCC2)CC1", "assay": "binding, competition with immobilised ligand", "conditions": "1 µM", "remaining binding": "90%"}
